Compound activity from PubChem BioAssay.
The sample as a whole holds a higher share of hits than the screen did.
GASC1 inh: inhibitors of GASC-1 (KDM4C) histone demethylase, primary screen, biochemical, single concentration HTS | Lysine-specific demethylase 4C (Homo sapiens), Q9H3R0 | GST-KDM4C 2-372, H3K9me3 peptide, LANCE TR-FRET | inhibition, % at 12.5 µM | actives 0.15% (n = 96,000);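 active = mean replicate inhibition above about 25%, with at least 55% of replicates also reaching it, limit read from the data, passing the limit was not always enough; inconclusive = only one of those two conditions met; inactive = neither condition met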
Target sequence (Q9H3R0 2-372 limits assumed): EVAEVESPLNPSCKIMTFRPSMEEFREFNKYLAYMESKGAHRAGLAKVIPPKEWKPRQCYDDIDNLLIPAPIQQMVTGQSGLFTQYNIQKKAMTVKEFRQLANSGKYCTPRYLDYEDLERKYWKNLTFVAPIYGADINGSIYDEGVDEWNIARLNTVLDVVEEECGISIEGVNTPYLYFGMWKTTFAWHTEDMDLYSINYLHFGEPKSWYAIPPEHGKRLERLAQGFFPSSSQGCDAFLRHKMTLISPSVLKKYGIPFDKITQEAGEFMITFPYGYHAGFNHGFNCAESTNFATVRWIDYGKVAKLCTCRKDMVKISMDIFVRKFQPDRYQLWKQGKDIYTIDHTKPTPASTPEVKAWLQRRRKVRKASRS
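Material: GST-tagged GASC-1 (JMJD2C) catalytic fragment, aa 2-372. Input: enzyme final amount 10 nM. Medium: HEPES buffer, pH 7.5, plus ascorbate. Reagent: H3K9me3 peptide substrate, Fe(II), 2-oxoglutarate. Doses: single dose. Times: reaction 30 min RT, detection step 1 h RT. Measured by: LANCE TR-FRET. Evaluation: Fall in 671/618 emission ratio as inhibition.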
IDH1 mut inh: inhibitors of IDH1 R132H reductase, primary screen, biochemical, plate reader, single point; Isocitrate dehydrogenase [NADP] cytoplasmic (Homo sapiens), O75874; diaphorase/resazurin fluorescence, 60 min; inhibition, % at 10 µM; actives 0.18% (n = 70,000); in the data active = inhibition above about 34%; inconclusive = no clear call, values can overlap the other calls; inactive = below about 11%
Target sequence (O75874 whole entry R132H): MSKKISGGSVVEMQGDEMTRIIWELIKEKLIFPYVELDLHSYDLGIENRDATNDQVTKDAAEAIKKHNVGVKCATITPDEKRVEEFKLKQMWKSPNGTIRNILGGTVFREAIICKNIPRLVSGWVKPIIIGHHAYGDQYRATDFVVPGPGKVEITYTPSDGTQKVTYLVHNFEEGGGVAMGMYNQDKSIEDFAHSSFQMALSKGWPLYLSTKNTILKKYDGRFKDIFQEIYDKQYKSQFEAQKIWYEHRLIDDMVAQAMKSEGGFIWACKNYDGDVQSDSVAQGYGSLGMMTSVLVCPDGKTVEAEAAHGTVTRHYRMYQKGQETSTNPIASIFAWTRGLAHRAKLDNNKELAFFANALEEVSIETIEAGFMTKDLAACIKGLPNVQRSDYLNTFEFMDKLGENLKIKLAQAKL
T cruzi growth-1: T. cruzi intracellular proliferation inhibitors, primary screen, cell-based, beta-gal Tulahuen parasites, NIH3T3 host, luminescence | AID 624255, 2012 | actives 5.9% (n = 77,000) | T. cruzi beta-gal in NIH3T3, GalScreen luminescence, 90 h | inhibition, % at 8.34 µM;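 active = mean inhibition above about 93%, with at least 55% of replicates each passing it, limit read from the data, passing the limit was not always enough; inconclusive = only one of those two conditions holds; inactive = neither condition holds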
T cruzi growth-2: T. cruzi intracellular proliferation inhibitors, confirmation, cell-based, NIH3T3 host, beta-gal parasite, luminescence, cherry-pick; shares compounds with T cruzi growth-1; T. cruzi beta-gal in NIH3T3, GalScreen luminescence, 90 h; inhibition, % at 8.35 µM; actives 72% (n = 5,600); AID 651739, 2012;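 active = mean replicate inhibition above about 95% and at least 55% of replicates individually reaching it, limit read from the data; inconclusive = only one of the two criteria is met; inactive = neither criterion is met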
T cruzi growth-3: inhibitors of intracellular T. cruzi replication, confirmation, NIH3T3 host cells, beta-gal parasites, cherry-pick, set 2; shares compounds with T cruzi growth-1; T. cruzi beta-gal in NIH3T3, GalScreen luminescence, 90 h; inhibition, % at 2.09 µM; actives 21% (n = 5,600); AID 651740, 2012;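 active = mean inhibition above about 95%, with at least 55% of replicates also reaching it, limit read from the data; inconclusive = meets just one of the two conditions; inactive = meets neither condition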
NIH3T3 tox: cytotoxicity in mouse NIH/3T3 fibroblasts, confirmation, cytotoxicity control for T. cruzi proliferation inhibitor project, cell-based, cherry-pick, single point | shares compounds with T cruzi growth-1 | NIH/3T3 viability, CellTiter-Glo ATP luminescence, 90 h | cytotoxicity (signal decrease), % at 8.35 µM | actives 14% (n = 5,600);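 active = mean signal decrease across replicates above about 35% based on untreated-well scatter, with enough replicates individually passing, limit read from the data; inconclusive = no rule stated though some were filed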
3T3 cytotox 2: NIH/3T3 fibroblast cytotoxicity, confirmation, cytotoxicity control, cell-based, cherry-pick, single point, set 2; shares compounds with T cruzi growth-1; NIH/3T3 viability, CellTiter-Glo ATP luminescence, 90 h; inhibition, % at 24.9 µM; actives 56% (n = 5,600);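 active = mean loss of cell viability signal at or above a set limit, and enough replicates individually reaching it; inconclusive = meets only the mean limit or only the replicate share; inactive = meets neither condition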
Of the large screens only hits and unclear results are named; the others gave an inactive call (follow-up assays come after a bar, where shown); ! = a repeat was not active.

CCCNC(=O)C[C@@H]1C[C@H]2c3cc(NC(=O)c4cccnc4)ccc3O[C@H]2[C@H](CO)O1	none
C[C@@H]1CN([C@@H](C)CO)C(=O)Cc2cc(NS(=O)(=O)c3ccc(Cl)cc3)ccc2O[C@@H]1CN(C)Cc1ccc(C(=O)O)cc1	none (no result: IDH1 mut inh)
Cc1c(CCC(=O)O)c(=O)oc2cc(O)c(Cl)cc12	none (no result: GASC1 inh, T cruzi growth-1)
Cc1ccccc1S(=O)(=O)N1CC[C@@H]2[C@@H](CO)Nc3ccc(-c4ccc(C#N)cc4)cc3[C@@H]21	T cruzi growth-1 inconclusive (no result: IDH1 mut inh) | T cruzi growth-2 97 | T cruzi growth-3 inactive | NIH3T3 tox 66 | 3T3 cytotox 2 92
C[C@H](CO)N1C[C@H](C)[C@H](CN(C)Cc2ccccc2)Oc2ncc(/C=C/c3ccccc3)cc2C1=O	T cruzi growth-1 120! | T cruzi growth-2 117 | T cruzi growth-3 inactive | NIH3T3 tox 37 | 3T3 cytotox 2 102
COc1ccc(NC(=O)Nc2ccc3c(c2)C(=O)N([C@@H](C)CO)C[C@H](C)[C@@H](CN(C)Cc2ccccc2)OCCCC[C@H](C)O3)cc1	T cruzi growth-1 103 (no result: IDH1 mut inh) | T cruzi growth-2 104 | T cruzi growth-3 inactive | NIH3T3 tox inactive | 3T3 cytotox 2 102
CO[C@H]1CN(C)C(=O)c2ccc(NC(=O)NC(C)C)cc2OC[C@@H](C)N(S(C)(=O)=O)C[C@@H]1C	none (no result: IDH1 mut inh, T cruzi growth-1)
C[C@@H]1CCCCO[C@H](CN(C)C(=O)Nc2ccccc2)[C@H](C)CN([C@H](C)CO)C(=O)c2cc(NC(=O)Nc3ccc(F)cc3)ccc2O1	T cruzi growth-1 102 (no result: IDH1 mut inh) | T cruzi growth-2 104 | T cruzi growth-3 108 | NIH3T3 tox inactive | 3T3 cytotox 2 inactive
C[C@@H]1CN([C@@H](C)CO)C(=O)c2cc(NC(=O)Nc3cccc4ccccc34)ccc2O[C@@H](C)CCCCO[C@@H]1CN(C)Cc1ccc(C(F)(F)F)cc1	T cruzi growth-1 inconclusive (no result: IDH1 mut inh) | T cruzi growth-2 107 | T cruzi growth-3 111 | NIH3T3 tox inactive | 3T3 cytotox 2 inactive
COc1ccc(S(=O)(=O)N(C)C[C@H]2Oc3ccc(NS(C)(=O)=O)cc3C(=O)N([C@@H](C)CO)C[C@H]2C)cc1	none
COCC#Cc1cnc2c(c1)C(=O)N([C@H](C)CO)C[C@@H](C)[C@H](CN(C)C(=O)CN1CCOCC1)O2	none (no result: T cruzi growth-1)
O=C(NCC(O)c1ccccc1)c1ccc(S(=O)(=O)N2CCOCC2)cc1 (stereo not given)	none (no result: GASC1 inh, T cruzi growth-1)
CC(=O)N(C)C[C@H]1Oc2cc(C#CCC3CCCC3)ccc2S(=O)(=O)N([C@H](C)CO)C[C@H]1C	none
COc1ccccc1-c1ccc([C@@H]2[C@@H](C#N)N(C(=O)c3cccnc3)[C@@H]2CO)cc1	none (no result: IDH1 mut inh)
C[C@@H]1CN([C@@H](C)CO)C(=O)c2cccc(NC(=O)c3ccc(-c4nccs4)cc3)c2O[C@@H]1CN(C)C(=O)Nc1ccc(C(F)(F)F)cc1	T cruzi growth-1 inconclusive | T cruzi growth-2 108 | T cruzi growth-3 inactive | NIH3T3 tox inactive | 3T3 cytotox 2 98
N#Cc1ccc(-c2ccc3c(c2)[C@H]2[C@H](CCN2C(=O)Cc2ccccc2)[C@@H](CO)N3)cc1	none (no result: IDH1 mut inh)
O=C(Cc1ccccn1)NCC[C@@H]1CC[C@@H](NC(=O)c2ccccc2F)[C@@H](CO)O1	GASC1 inh inconclusive
C[C@@H]1CCCCO[C@H](CN(C)Cc2ccc3c(c2)OCO3)[C@@H](C)CN([C@@H](C)CO)C(=O)c2cc(NS(=O)(=O)c3ccc(Cl)cc3)ccc2O1	T cruzi growth-1 inconclusive (no result: IDH1 mut inh) | T cruzi growth-2 95 | T cruzi growth-3 108 | NIH3T3 tox inconclusive | 3T3 cytotox 2 103
C[C@@H]1CCCCO[C@@H](CN(C)Cc2ccncc2)[C@@H](C)CN([C@@H](C)CO)C(=O)c2cc(NC(=O)CCCN(C)C)ccc2O1	none
Cc1noc(C)c1NC(=O)Nc1ccc2c(c1)C(=O)N([C@@H](C)CO)C[C@H](C)[C@H](CN(C)S(=O)(=O)c1cn(C)cn1)O2	none
C[C@@H]1CN([C@@H](C)CO)C(=O)Cc2cc(NC(=O)Cn3cnnn3)ccc2O[C@@H]1CN(C)S(=O)(=O)c1ccc(F)cc1	none
COc1ccc(S(=O)(=O)N2C[C@@H](O)COC[C@H]3O[C@H](CC(=O)N[C@@H]4CCN(Cc5ccccc5)C4)CC[C@@H]32)cc1	none (no result: IDH1 mut inh)
C[C@H](CO)N1C[C@H](C)[C@H](CN(C)Cc2ccc(C(=O)Nc3ccccc3N)cc2)Oc2c(NS(=O)(=O)c3cccs3)cccc2C1=O	T cruzi growth-1 107 (no result: IDH1 mut inh) | T cruzi growth-2 99 | T cruzi growth-3 inactive | NIH3T3 tox inactive | 3T3 cytotox 2 26
Cc1ccc(S(=O)(=O)Nc2ccc3c(c2)C(=O)N([C@H](C)CO)C[C@H](C)[C@H](CN(C)C(=O)c2ccccc2)OCCCC[C@H](C)O3)cc1	none (no result: IDH1 mut inh)
CCc1cnc(N2[C@@H](C#N)[C@H](c3ccccc3)[C@@H]2CO)s1	none (no result: IDH1 mut inh)
CN1CCCCN2[C@H](CO)[C@H](c3ccc(-c4ccc(F)cc4)cc3)[C@H]2C1	none (no result: IDH1 mut inh)
C[C@@H]1CN([C@H](C)CO)S(=O)(=O)c2ccc(C#Cc3ccc(F)cc3)cc2O[C@H]1CN(C)S(C)(=O)=O	T cruzi growth-1 97 | T cruzi growth-2 98 | T cruzi growth-3 inactive | NIH3T3 tox inconclusive | 3T3 cytotox 2 55
Cn1cnc(S(=O)(=O)N2CCCCN3[C@H](C2)[C@@H](c2ccc(C#CC4CC4)cc2)[C@@H]3CO)c1	none (no result: GASC1 inh, IDH1 mut inh)
COc1ccc(S(=O)(=O)Nc2ccc3c(c2)C(=O)N([C@H](C)CO)C[C@H](C)[C@@H](CN(C)C(=O)Nc2ccc(C(F)(F)F)cc2)OCCCC[C@@H](C)O3)cc1	T cruzi growth-1 107.8 | T cruzi growth-2 99.2 | T cruzi growth-3 inactive | NIH3T3 tox inactive | 3T3 cytotox 2 inactive
CCCN(C)C[C@@H]1OCCCC[C@H](C)Oc2ccc(NC(=O)CCCN(C)C)cc2C(=O)N([C@@H](C)CO)C[C@@H]1C	T cruzi growth-1 inconclusive | T cruzi growth-2 inactive | T cruzi growth-3 inactive | NIH3T3 tox inactive | 3T3 cytotox 2 inactive
COc1cccc(S(=O)(=O)N[C@@H]2CC[C@@H](CCn3cc(-c4ccccc4OC)nn3)O[C@H]2CO)c1	none
